Results as given in ChEMBL document CHEMBL3596173, “Structural Requirements for CNS Active Opioid Glycopeptides” (J Med Chem, 2015).
Non-standard residues stand in square brackets, D forms with d. Residues, ends and D or L forms follow the SMILES beside them. *: point of attachment. βGlc = OC[C@H]1O[C@@H](*)[C@H](O)[C@@H](O)[C@@H]1O; Aib = CC(C)(N)C(=O)O

Tests used:
Format in all cases: cell-based
[1] = biological target: Delta-type opioid receptor (Homo sapiens, UniProt P41143); assay: Displacement of [3H]-naltrindole from human delta opioid receptor expressed in CHO cells after 3 hrs by scintillation counting analysis
Chain of Delta-type opioid receptor (P41143 whole entry): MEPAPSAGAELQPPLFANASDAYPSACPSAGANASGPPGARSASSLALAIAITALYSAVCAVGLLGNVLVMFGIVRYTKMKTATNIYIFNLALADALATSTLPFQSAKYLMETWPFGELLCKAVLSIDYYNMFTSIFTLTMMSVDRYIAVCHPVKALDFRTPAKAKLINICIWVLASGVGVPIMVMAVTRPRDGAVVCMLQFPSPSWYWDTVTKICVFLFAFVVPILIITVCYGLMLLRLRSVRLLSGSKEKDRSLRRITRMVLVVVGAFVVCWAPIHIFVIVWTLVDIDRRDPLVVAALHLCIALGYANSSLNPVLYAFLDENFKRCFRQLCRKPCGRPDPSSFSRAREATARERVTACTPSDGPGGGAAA
Outline: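 Binding used CHO-cell membranes bearing human δ receptor and 0.2 nM (final) [3H]naltrindole, incubated 3 h at 25 °C in 50 mM Tris-HCl pH 7.5. Nonspecific binding was defined with 100 μM naloxone. Samples were glass-fiber filtered, washed with cold buffer and scintillation counted. IC50 came from a log-probit least-squares fit and was converted to Ki as IC50/(1+S).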

Mu-type opioid receptor = Mu-type opioid receptor (Homo sapiens, UniProt P35372); assay: Displacement of [3H]-DAMGO from human mu opioid receptor expressed in CHO cells after 60 mins by scintillation counting analysis
Chain of Mu-type opioid receptor (P35372 whole entry): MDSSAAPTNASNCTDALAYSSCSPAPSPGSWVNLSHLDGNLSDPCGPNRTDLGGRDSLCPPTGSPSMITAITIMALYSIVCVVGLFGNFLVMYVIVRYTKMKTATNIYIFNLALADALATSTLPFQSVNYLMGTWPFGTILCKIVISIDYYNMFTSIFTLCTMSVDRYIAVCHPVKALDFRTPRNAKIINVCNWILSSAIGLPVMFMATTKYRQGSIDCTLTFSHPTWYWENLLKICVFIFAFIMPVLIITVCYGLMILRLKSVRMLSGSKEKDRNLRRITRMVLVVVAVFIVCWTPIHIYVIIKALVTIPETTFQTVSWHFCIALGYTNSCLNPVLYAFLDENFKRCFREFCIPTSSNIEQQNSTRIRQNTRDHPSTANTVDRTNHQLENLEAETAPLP
Outline: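 Membranes from CHO cells stably expressing human μ receptor were incubated with 0.25 nM (final) [3H]DAMGO in 50 mM Tris-HCl pH 7.5 for 60 min at 25 °C. Bound radioligand was separated by glass-fiber filtration with cold buffer washes and counted by scintillation. IC50 came from a least-squares log-probit fit, and Ki from IC50/(1+S).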

[2] = biological target: Kappa-type opioid receptor (Homo sapiens, UniProt P41145); assay: Displacement of [3H]-U69593 from human kappa opioid receptor expressed in CHO cells after 60 mins by scintillation counting analysis
Chain of Kappa-type opioid receptor (P41145 whole entry): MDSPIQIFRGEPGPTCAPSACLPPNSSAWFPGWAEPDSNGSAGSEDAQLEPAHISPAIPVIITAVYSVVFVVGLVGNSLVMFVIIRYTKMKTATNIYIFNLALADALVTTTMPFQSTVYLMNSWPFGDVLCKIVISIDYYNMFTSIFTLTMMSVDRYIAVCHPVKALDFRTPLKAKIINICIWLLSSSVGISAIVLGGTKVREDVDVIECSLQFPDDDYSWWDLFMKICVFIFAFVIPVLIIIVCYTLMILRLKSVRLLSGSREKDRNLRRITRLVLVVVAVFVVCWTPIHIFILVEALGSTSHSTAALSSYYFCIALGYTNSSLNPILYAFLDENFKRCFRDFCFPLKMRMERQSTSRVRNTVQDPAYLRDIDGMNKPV
Outline: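 Human κ receptor stably expressed in CHO cells was used as a membrane prep. It was incubated with 1 nM (final) [3H]U69,593 for 60 min at 25 °C in 50 mM Tris-HCl pH 7.5, with 10 μM naloxone defining nonspecific binding. Samples were filtered through glass-fiber filters presoaked ≥30 min in 0.1% polyethylenimine, washed cold and scintillation counted. Ki was derived from a log-probit IC50 via IC50/(1+S).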

SMILES	Ki [1]	Ki (Mu-type opioid receptor)	Ki [2]	Ki ([1]; cho)	Ki (Mu-type opioid receptor; cho)	Ki ([2]; cho)
CC(C)C[C@H](NC(=O)[C@H](CO[C@@H]1O[C@H](CO)[C@@H](O)[C@H](O)[C@H]1O)NC(=O)[C@H](CCCCN)NC(=O)[C@H](CC(C)C)NC(=O)[C@H](C)NC(=O)[C@H](CCCCN)NC(=O)[C@H](CCC(=O)O)NC(=O)C(C)(C)NC(=O)[C@H](CC(C)C)NC(=O)[C@H](CC(N)=O)NC(=O)[C@H](C)NC(=O)[C@H](CC(C)C)NC(=O)[C@H](Cc1ccccc1)NC(=O)CNC(=O)[C@@H](NC(=O)[C@@H](N)Cc1ccc(O)cc1)[C@@H](C)O)C(N)=O (H-YTGFLANL[Aib]EKALKS(βGlc)L-NH2)	21 nM	39 nM	9.7 nM			
CC(C)C[C@H](NC(=O)[C@H](CO[C@@H]1O[C@H](CO)[C@@H](O)[C@H](O)[C@H]1O)NC(=O)[C@H](CCCCN)NC(=O)[C@H](CC(C)C)NC(=O)[C@H](C)NC(=O)[C@H](CCCCN)NC(=O)[C@H](CCC(=O)O)NC(=O)C(C)(C)NC(=O)[C@H](CC(C)C)NC(=O)[C@H](CC(N)=O)NC(=O)CNC(=O)CNC(=O)[C@H](Cc1ccccc1)N(C)C(=O)CNC(=O)[C@@H](C)NC(=O)[C@@H](N)Cc1ccc(O)cc1)C(N)=O	1500 nM	2.8 nM	59 nM			
CC(C)C[C@H](NC(=O)[C@H](CO[C@@H]1O[C@H](CO)[C@@H](O)[C@H](O)[C@H]1O)NC(=O)[C@H](CCCCN)NC(=O)[C@H](CC(C)C)NC(=O)[C@H](C)NC(=O)[C@H](CCCCN)NC(=O)[C@H](CCC(=O)O)NC(=O)C(C)(C)NC(=O)[C@H](CC(C)C)NC(=O)[C@H](CC(N)=O)NC(=O)CCNC(=O)[C@H](Cc1ccccc1)N(C)C(=O)CNC(=O)[C@@H](C)NC(=O)[C@@H](N)Cc1ccc(O)cc1)C(N)=O	1400 nM	4.8 nM	200 nM			
CC(C)C[C@H](NC(=O)[C@H](CO[C@@H]1O[C@H](CO)[C@@H](O)[C@H](O)[C@H]1O)NC(=O)[C@H](CCCCN)NC(=O)[C@H](CC(C)C)NC(=O)[C@H](C)NC(=O)[C@H](CCCCN)NC(=O)[C@H](CCC(=O)O)NC(=O)C(C)(C)NC(=O)[C@H](CC(C)C)NC(=O)[C@H](CC(N)=O)NC(=O)[C@@H]1CCCN1C(=O)CNC(=O)[C@H](Cc1ccccc1)N(C)C(=O)CNC(=O)[C@@H](C)NC(=O)[C@@H](N)Cc1ccc(O)cc1)C(N)=O	840 nM	3.2 nM	45 nM			
CC(C)C[C@H](NC(=O)[C@H](CO[C@@H]1O[C@H](CO)[C@@H](O)[C@H](O)[C@H]1O)NC(=O)[C@H](CCCCN)NC(=O)[C@H](CC(C)C)NC(=O)[C@H](C)NC(=O)[C@H](CCCCN)NC(=O)[C@H](CCC(=O)O)NC(=O)C(C)(C)NC(=O)[C@H](CC(C)C)NC(=O)[C@H](CC(N)=O)NC(=O)CNC(=O)[C@H](CC(C)C)NC(=O)[C@H](Cc1ccccc1)NC(=O)CNC(=O)[C@@H](NC(=O)[C@@H](N)Cc1ccc(O)cc1)[C@@H](C)O)C(N)=O (H-YTGFLGNL[Aib]EKALKS(βGlc)L-NH2)	31 nM	26 nM	14 nM			
CC(C)C[C@H](NC(=O)[C@H](CO[C@@H]1O[C@H](CO)[C@@H](O)[C@H](O)[C@H]1O)NC(=O)[C@H](CCCCN)NC(=O)[C@H](CC(C)C)NC(=O)[C@H](C)NC(=O)[C@H](CCCCN)NC(=O)[C@H](CCC(=O)O)NC(=O)C(C)(C)NC(=O)[C@H](CC(C)C)NC(=O)[C@H](CC(N)=O)NC(=O)[C@H]1CCCN1C(=O)[C@H](CC(C)C)NC(=O)[C@H](Cc1ccccc1)NC(=O)CNC(=O)[C@@H](NC(=O)[C@@H](N)Cc1ccc(O)cc1)[C@@H](C)O)C(N)=O				73 nM	27 nM	78 nM
CC(C)C[C@H](NC(=O)[C@H](CO[C@@H]1O[C@H](CO)[C@@H](O)[C@H](O)[C@H]1O)NC(=O)[C@H](CCCCN)NC(=O)[C@H](CC(C)C)NC(=O)[C@H](C)NC(=O)[C@H](CCCCN)NC(=O)[C@H](CCC(=O)O)NC(=O)C(C)(C)NC(=O)[C@H](CC(C)C)NC(=O)[C@H](CC(N)=O)NC(=O)[C@@H]1CCCN1C(=O)[C@@H]1CCCN1C(=O)[C@H](Cc1ccccc1)N(C)C(=O)CNC(=O)[C@@H](C)NC(=O)[C@@H](N)Cc1ccc(O)cc1)C(N)=O	2300 nM	15 nM	19 nM			
